Screening results from PubChem.
CAL PDZ FP-1: blocks peptide binding to human CAL PDZ domain; purified CAL PDZ, TMR-peptide fluorescence polarization, 1 h; inhibition, % at 20 µM; 0.02% of 330,000 active; AID 504414;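 active = highest replicate inhibition of at least 40%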;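 note: plate controls were DMSO neutral control wells for no effect and unlabeled competitor peptide control wells for full effect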
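System: purified tagged CAL PDZ domain construct (CerCALP). Schedule: 1 h incubation at room temperature before polarization reading. Medium: 25 mM sodium phosphate pH 7.4, 150 mM NaCl, TCEP, IgG, Thesit. Read-out: percent inhibition from loss of millipolarization. Measured by: FP readout, S and P plane fluorescence. Probe or stimulus: fluorescent TMR peptide probe.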
SIRT5 inh: blocks human SIRT5 desuccinylation of peptide; Q9NXA8; Purified SirT5, succinyl-peptide AMC, trypsin-coupled fluorescence; inhibition, % at 15 µM; 1.1% of 330,000 active; AID 652115; in the data active = inhibition above about 15%
Target sequence (Q9NXA8 whole entry, looked up): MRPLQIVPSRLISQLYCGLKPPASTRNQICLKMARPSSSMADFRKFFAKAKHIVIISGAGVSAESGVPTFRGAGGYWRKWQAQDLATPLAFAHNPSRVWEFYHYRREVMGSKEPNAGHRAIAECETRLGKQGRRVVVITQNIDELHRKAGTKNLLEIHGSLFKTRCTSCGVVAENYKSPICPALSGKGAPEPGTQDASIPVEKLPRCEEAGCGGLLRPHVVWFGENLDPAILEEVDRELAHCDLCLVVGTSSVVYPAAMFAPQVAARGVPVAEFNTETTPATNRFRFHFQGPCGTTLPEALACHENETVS
S100A4 inh HTS: inhibitors of human S100A4 binding to myosin IIA peptide | 0.14% of 360,000 active | AID 652163 | S100A4/TAMRA-MyoIIA peptide fluorescence polarization | inhibition, % at 10.7 µM | P26447;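 active = mean inhibition of at least 70% across replicates, with every replicate also reaching that level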
Target sequence (P26447 whole entry, looked up): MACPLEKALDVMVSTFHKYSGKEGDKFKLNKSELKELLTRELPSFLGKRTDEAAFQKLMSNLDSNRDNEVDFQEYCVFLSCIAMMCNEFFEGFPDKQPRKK
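Material: S100A4 monomer protein / Buffer or medium: 50 mM HEPES pH 7.2, 10 mM CaCl2, 100 mM KCl / Times: 5 min incubation before reading / Benchmarks: neutral control DMSO, positive control TFP / Reagent: labelled myosin peptide probe, 5 nM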
DENV2 CPE: DENV2-induced cell death inhibition; DENV2-infected cells, cytopathic effect rescue, plate reader; CPE inhibition, % at 9.99 µM; 1.7% of 350,000 active; AID 651640; in the data active = CPE inhibition above about 20%, passing the limit was not always enough; tested in BHK-21 cells;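 note: 0% = median of neutral control wells and 100% = median of positive control wells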
ERAP1 HTS inh: ERAP1 (human) enzyme inhibition; Q9NZ08; recombinant ERAP1, Leu-AMC fluorescence, 60 min; inhibition, % at 10.7 µM; 0.15% of 340,000 active; AID 652197;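 active = mean replicate inhibition of at least 30%, or all replicates individually reaching that 30% level; inactive = mean below 30% and not every replicate reaching it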;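 note: 0% = neutral control wells and 100% = L-leucinethiol positive control wells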
CAL PDZ FP-2: inhibitors of human CAL PDZ peptide binding. inhibition, % at 24.9 µM. purified CAL PDZ, TMR-peptide fluorescence polarization, 1 h. AID 602252. Q9HD26. 0.92% of 300,000 active;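 active = mean inhibition of at least 30% with at least half of replicates also reaching 30%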;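 note: 0% = DMSO neutral control and 100% = excess unlabeled competitor peptide PRC23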
Numbers without * were called inactive. An excerpt weighted towards active compounds, which were near 2.9% of everything screened.

What do the screens show for `O=C(Nc1nc2n(n1)C(c1ccc(F)cc1)CC(c1ccccc1)N2)c1ccco1` (centres undefined)?
CAL PDZ FP-1: -1; SIRT5 inh: 1; S100A4 inh HTS: -3; DENV2 CPE: -3; ERAP1 HTS inh: -7; CAL PDZ FP-2: 38*

What do the screens show for `CCN(CC(=O)Nc1c(F)cccc1F)C(=O)CNC(=O)c1cccs1`?
CAL PDZ FP-1: -3; SIRT5 inh: -1; S100A4 inh HTS: 87*; DENV2 CPE: 3; ERAP1 HTS inh: 1; CAL PDZ FP-2: 4

Results for CCNC(=O)C[C@H]1CC[C@H]2[C@@H](COC[C@H](O)CN2C(=O)CC)O1 ?
SIRT5 inh: -2; S100A4 inh HTS: -15; DENV2 CPE: -4; ERAP1 HTS inh: -2

What do the screens show for `CC(=O)Nc1cccc(/C(C)=N/Nc2ccc(S(=O)(=O)Nc3ccccc3C(=O)O)cc2[N+](=O)[O-])c1`?
CAL PDZ FP-1: 1; SIRT5 inh: 21*; S100A4 inh HTS: -12; DENV2 CPE: 8; ERAP1 HTS inh: -53; CAL PDZ FP-2: -4

How did C/C=C/c1cnc2c(c1)C(=O)N([C@@H](C)CO)C[C@@H](C)[C@@H](CN(C)C(=O)c1cccc(F)c1)O2 do in these assays?
SIRT5 inh: -3; S100A4 inh HTS: 7; DENV2 CPE: 10; ERAP1 HTS inh: -1

Results for Cc1ccc(S(=O)(=O)N2[C@@H]3CNC[C@H]2C3c2ccc(-c3ccc(C#N)cc3)cc2)cc1 (some centres undefined) ?
SIRT5 inh: -1; S100A4 inh HTS: -1; DENV2 CPE: 29*; ERAP1 HTS inh: -2

How did CN(C)CC(=O)N[C@@H]1CC[C@H](CCn2cc(C3CCCCC3)nn2)O[C@H]1CO do in these assays?
SIRT5 inh: -1; S100A4 inh HTS: 12; DENV2 CPE: 9; ERAP1 HTS inh: 2

What do the screens show for `CCCCCCCCN1C(=O)[C@H](CC(=O)NCC2CCCCC2)C[C@@]2(C(=O)OCC)CCC=C12`?
SIRT5 inh: 22*; S100A4 inh HTS: -14; DENV2 CPE: 0

How did CO[C@H]1CN(C)C(=O)c2ccc(NC(=O)Nc3cc(F)ccc3F)cc2OC[C@@H](C)N(C(=O)c2ccccn2)C[C@H]1C do in these assays?
S100A4 inh HTS: -4; DENV2 CPE: 38*; ERAP1 HTS inh: -2

What do the screens show for `O=C(CSc1ccccn1)Nc1ccccc1F`?
CAL PDZ FP-1: 0; CAL PDZ FP-2: 3

How did C[C@@H]1CN([C@@H](C)CO)C(=O)c2cc(-c3ccc(F)cc3)cnc2O[C@@H]1CN(C)C(=O)c1ccc(F)cc1 do in these assays?
SIRT5 inh: -1; S100A4 inh HTS: 11; DENV2 CPE: 10; ERAP1 HTS inh: -1

What do the screens show for `COc1cccc(C(=O)Nc2cc3c(cc2C(C)=O)OCCO3)c1`?
CAL PDZ FP-1: -1; SIRT5 inh: -2; S100A4 inh HTS: 0; DENV2 CPE: 76*; ERAP1 HTS inh: 3; CAL PDZ FP-2: -2

How did COc1ccc2c3c(n(C)c2c1)[C@H](CO)N(C(=O)C1CC1)CC31CCN(C(=O)c2ccncc2)CC1 do in these assays?
SIRT5 inh: 8; S100A4 inh HTS: 1; DENV2 CPE: 32*; ERAP1 HTS inh: 0

What do the screens show for `CC(=O)Nc1ccc(NC(=O)c2ccccc2CCc2ccccc2)cc1`?
CAL PDZ FP-1: 0; SIRT5 inh: -5; S100A4 inh HTS: -4; DENV2 CPE: 1; ERAP1 HTS inh: 2; CAL PDZ FP-2: 0

What do the screens show for `C[C@H]1CN([C@@H](C)CO)C(=O)Cc2cc(NC(=O)Nc3ccc(F)cc3)ccc2O[C@H]1CN(C)C(=O)NC1CCCCC1`?
SIRT5 inh: 1; S100A4 inh HTS: -5; DENV2 CPE: 10; ERAP1 HTS inh: 2

Results for O=C1CCN(Cc2ccccc2)CCN1[C@H](COc1ccccc1)Cc1ccccc1 ?
CAL PDZ FP-1: 0; S100A4 inh HTS: 1; DENV2 CPE: -2; ERAP1 HTS inh: -2; CAL PDZ FP-2: -4

What do the screens show for `O=C(Nc1cccc(C(F)(F)F)c1)OCCN1CCN(Cc2ccccc2)CCC1=O`?
CAL PDZ FP-1: -1; S100A4 inh HTS: -5; DENV2 CPE: 70*; ERAP1 HTS inh: 1; CAL PDZ FP-2: -1

What do the screens show for `Cc1noc(C)c1NC(=O)N(C)C[C@@H]1Oc2c(cccc2N(C)C)C(=O)N([C@H](C)CO)C[C@@H]1C`?
SIRT5 inh: -2; S100A4 inh HTS: 5; DENV2 CPE: 24*; ERAP1 HTS inh: 0

Results for C[C@H](CO)N1C[C@H](C)[C@@H](CN(C)C(=O)Cc2ccccc2)Oc2cc(C#CC3(O)CCCC3)ccc2S1(=O)=O ?
SIRT5 inh: -4; S100A4 inh HTS: inconclusive; DENV2 CPE: -11; ERAP1 HTS inh: 0

How did COc1ccc2c3c([nH]c2c1)[C@H](CO)N(C(=O)Nc1cccc(F)c1)CC31CN(S(=O)(=O)c2ccccc2)C1 do in these assays?
DENV2 CPE: 79*

What do the screens show for `Cn1c(CCN2CCCC2)nc2cc(NC(=O)COc3ccc(Cl)cc3)ccc21`?
SIRT5 inh: -3; S100A4 inh HTS: -1; DENV2 CPE: -3; ERAP1 HTS inh: -6

What do the screens show for `O=C(NCc1ccco1)C1CCCN1C(=O)Nc1ccccc1` (centres undefined)?
CAL PDZ FP-1: 0; S100A4 inh HTS: 1; DENV2 CPE: inconclusive; CAL PDZ FP-2: -2

How did COc1cc(OC)c2c(c1)OC(c1ccc(OC)c(OC)c1)C(O)C2=O (centres undefined) do in these assays?
CAL PDZ FP-1: -2; S100A4 inh HTS: -2; DENV2 CPE: 32*; ERAP1 HTS inh: -1

Results for CCN(CC)CCn1c(=S)[nH]c2ccccc2c1=O ?
CAL PDZ FP-1: -2; CAL PDZ FP-2: -4

Results for Cc1cc2nc(/C(C#N)=C/c3ccncc3)[nH]c2cc1C ?
CAL PDZ FP-1: 15; SIRT5 inh: -1; S100A4 inh HTS: 2; DENV2 CPE: 2; ERAP1 HTS inh: -2; CAL PDZ FP-2: 107*

Results for C[C@@H]1C=C(C(=O)N2CCN(Cc3ccc4c(c3)OCO4)CC2)O[C@H](OCc2ccc(CO)cc2)C1 ?
SIRT5 inh: 0; S100A4 inh HTS: 6; DENV2 CPE: 2; ERAP1 HTS inh: 0

Results for COc1ccc(-c2ccc([C@@H]3[C@H]4CN(CC5CCOCC5)CCCCN4[C@H]3CO)cc2)cc1 ?
SIRT5 inh: -1; S100A4 inh HTS: -6; DENV2 CPE: 63*; ERAP1 HTS inh: -1
